Data set [1] addresses T1, Nucleotide-binding oligomerization domain-containing protein 2 (Homo sapiens, UniProt Q9HC29). The experiment in a line: Antagonist activity at recombinant human NOD2 expressed in HEK293 cells assessed as inhibition of MDP-induced IL8 release measured after 24 hrs by HTRF assay. The format is cell-based. On the technique in general: Time-resolved FRET reads energy transfer from a long-lived donor to a nearby acceptor.

Data set [2] concerns the target T1, Nucleotide-binding oligomerization domain-containing protein 2. Description: Antagonist activity at NOD2 in HEK-Blue hNOD2 cells assessed as inhibition of MDP-induced NFkappaB activation-mediated SEAP release preincubated for 3 hrs followed by MDP addition and measured after 20 hrs by spectrophotometric method. The format is cell-based. An outline of the steps: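 HEK-Blue hNOD2 cells preincubated 3 h with a range of concentrations, then MDP 100 ng/mL for 20 h. SEAP quantified. SRB assay run to exclude cytotoxicity. IC50 by nonlinear semi-logarithmic fit, mean ± SD, n = 3.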

Data set [3] addresses T2, Nucleotide-binding oligomerization domain-containing protein 1 (Homo sapiens, UniProt Q9Y239).
T2 sequence (Q9Y239 whole entry): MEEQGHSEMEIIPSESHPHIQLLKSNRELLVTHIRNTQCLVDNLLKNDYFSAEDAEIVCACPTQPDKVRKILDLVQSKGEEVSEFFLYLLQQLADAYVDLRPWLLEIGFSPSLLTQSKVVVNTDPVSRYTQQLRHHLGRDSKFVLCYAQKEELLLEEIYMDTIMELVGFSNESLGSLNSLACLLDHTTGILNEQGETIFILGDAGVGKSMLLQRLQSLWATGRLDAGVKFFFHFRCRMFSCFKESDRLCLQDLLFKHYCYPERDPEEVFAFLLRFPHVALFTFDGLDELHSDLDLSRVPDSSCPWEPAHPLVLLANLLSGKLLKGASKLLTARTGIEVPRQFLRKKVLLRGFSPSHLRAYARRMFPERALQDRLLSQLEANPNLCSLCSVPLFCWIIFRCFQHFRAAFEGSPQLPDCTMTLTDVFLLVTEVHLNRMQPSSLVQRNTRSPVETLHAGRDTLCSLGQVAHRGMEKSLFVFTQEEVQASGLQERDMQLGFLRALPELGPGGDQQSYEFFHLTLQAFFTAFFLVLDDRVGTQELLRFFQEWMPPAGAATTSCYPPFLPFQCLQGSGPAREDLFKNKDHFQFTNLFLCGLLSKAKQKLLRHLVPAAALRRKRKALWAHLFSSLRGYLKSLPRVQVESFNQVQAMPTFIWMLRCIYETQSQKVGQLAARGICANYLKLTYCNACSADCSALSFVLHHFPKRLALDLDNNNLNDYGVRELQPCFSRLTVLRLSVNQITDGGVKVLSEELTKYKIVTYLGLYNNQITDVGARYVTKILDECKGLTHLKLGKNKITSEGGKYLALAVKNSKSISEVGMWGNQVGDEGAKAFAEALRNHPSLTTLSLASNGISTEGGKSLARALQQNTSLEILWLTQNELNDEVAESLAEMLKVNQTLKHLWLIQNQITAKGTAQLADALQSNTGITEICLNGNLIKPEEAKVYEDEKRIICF
Description: Antagonist activity at NOD1 in HEK-Blue hNOD1 cells assessed as inhibition of C12-iE-DAP-induced NFkappaB activation-mediated SEAP release preincubated for 3 hrs followed by C12-iE-DAP addition and measured after 20 hrs by spectrophotometric method. The format is cell-based.

Data set [4] has as its target T1, Nucleotide-binding oligomerization domain-containing protein 2. Description: Antagonist activity at NOD2 in HEK-Blue hNOD2 cells assessed as inhibition of MDP-induced NFkappaB activation-mediated SEAP release at 5 uM preincubated for 3 hrs followed by MDP addition and measured after 20 hrs by spectrophotometric method relative to control. The data set is classed as cell-based. The following applies: time 23.0 hrs.

The target in data set [5] is T3, Nucleotide-binding oligomerization domain-containing protein 1 (Homo sapiens) (UniProt Q9Y239).
T3 sequence (whole entry): T2 sequence (Q9Y239 whole entry)
The experiment in a line: Antagonist activity at NOD1 in HEK-Blue hNOD1 cells assessed as inhibition of C12-iE-DAP-induced NFkappaB activation-mediated SEAP release at 5 uM preincubated for 3 hrs followed by C12-iE-DAP addition and measured after 20 hrs by spectrophotometric method relative to control. The data set is classed as cell-based. The following applies: time 23.0 hrs.

A short description of data set [6]: Half life in mouse liver microsomes at 1.25 uM preincubated for 5 mins followed by NADPH generating system addition and measured for 120 mins by LC-MS/MS analysis. The data set is classed as ADME, Microsome. In short, it runs like this: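 Mouse liver microsomes (1.25 mg/mL protein) in 100 mM phosphate pH 7.4 with 1.25 µM compound, preincubated 5 min at 37 °C. Reaction started with NADPH-generating system (1 mM NADP, 10 mM MgCl2, 10 mM G6P, 0.5 U/mL G6PDH). Sampled at 0–120 min, quenched with MeOH/ACN 1:1, analysed by LC-MS/MS.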
In general terms: Microsomes from liver hold many membrane-bound enzymes, among them those of drug oxidation.

Data set [7] addresses T2, Nucleotide-binding oligomerization domain-containing protein 1. Description: Antagonist activity at recombinant human NOD1 expressed in HEK293 cells assessed as inhibition of C12-iE-DAP-induced IL8 release measured after 24 hrs by HTRF assay. The data set is classed as cell-based.

A value given as a limit tells only on which side of the number the result lay.

T1 sequence (Q9HC29 whole entry, the tested form may be a part): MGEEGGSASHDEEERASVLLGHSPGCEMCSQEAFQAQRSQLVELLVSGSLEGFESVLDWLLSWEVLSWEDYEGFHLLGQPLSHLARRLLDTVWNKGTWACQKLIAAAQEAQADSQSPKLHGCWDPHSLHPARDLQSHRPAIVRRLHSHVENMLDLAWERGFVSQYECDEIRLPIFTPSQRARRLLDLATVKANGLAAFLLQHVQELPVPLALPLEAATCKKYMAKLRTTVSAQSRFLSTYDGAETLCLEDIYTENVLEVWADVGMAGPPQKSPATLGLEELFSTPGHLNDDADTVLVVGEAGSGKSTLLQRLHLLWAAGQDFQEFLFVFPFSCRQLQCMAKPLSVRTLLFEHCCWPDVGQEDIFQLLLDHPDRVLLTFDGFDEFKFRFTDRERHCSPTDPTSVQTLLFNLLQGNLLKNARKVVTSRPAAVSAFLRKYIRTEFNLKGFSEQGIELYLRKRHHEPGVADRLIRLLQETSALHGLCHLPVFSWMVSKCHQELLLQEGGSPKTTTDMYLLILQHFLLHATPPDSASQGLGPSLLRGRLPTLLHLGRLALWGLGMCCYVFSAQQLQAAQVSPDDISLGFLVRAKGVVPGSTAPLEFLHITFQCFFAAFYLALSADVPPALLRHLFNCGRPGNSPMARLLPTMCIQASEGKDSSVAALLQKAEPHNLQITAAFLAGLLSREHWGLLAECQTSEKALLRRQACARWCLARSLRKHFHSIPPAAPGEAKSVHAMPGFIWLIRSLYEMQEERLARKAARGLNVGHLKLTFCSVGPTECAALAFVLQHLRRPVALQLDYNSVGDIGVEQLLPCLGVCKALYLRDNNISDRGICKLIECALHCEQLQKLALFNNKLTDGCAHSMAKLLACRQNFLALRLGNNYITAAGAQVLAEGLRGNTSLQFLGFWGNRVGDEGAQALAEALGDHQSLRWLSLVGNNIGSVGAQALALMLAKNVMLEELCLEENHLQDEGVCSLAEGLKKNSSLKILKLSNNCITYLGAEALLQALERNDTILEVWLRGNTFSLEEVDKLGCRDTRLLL

As to `CCc1ccc(S(=O)(=O)Nc2cc(-n3c(C)nc4ccccc4c3=O)ccc2F)s1`, the half-inhibitory concentration (IC50) in data set [1] is above 50000 nM.

As to `CN(C)c1cccc(Oc2cc3c(=O)n(CC(=O)N4CCC(F)CC4)cnc3cc2NC(=O)COCc2ccc(C(F)(F)F)cc2)c1`, the values for the IC50 in data set [2] and in data set [3] were 1110 nM and 210 nM, respectively. The inhibition worked out at 94.3% in data set [4] (filed as antagonist) and 89.1% in data set [5] (filed as antagonist).

As to `CN(C)c1cccc(Oc2cc3c(=O)n(CC(=O)N4CCCCC4)cnc3cc2NC(=O)COCc2ccc(C(F)(F)F)cc2)c1`, the results for the IC50 in data set [2] and in data set [3] were 1750 nM and 260 nM, respectively. For the same molecule, the values for the inhibition in data set [4] (filed as antagonist) and in data set [5] (filed as antagonist) were 92.4% and 87.5%, respectively.

In the case of `COC(=O)Cn1cnc2cc(NC(=O)COCc3ccc(C(F)(F)F)cc3)c(Oc3cccc(N(C)C)c3)cc2c1=O`, the IC50 in data set [2] was found to be 990 nM; in data set [3], 1150 nM. Also, the figures for the inhibition in data set [4] (filed as antagonist) and in data set [5] (filed as antagonist) were 76.9% and 85.4%, respectively.

Take `O=C(NCCOCc1ccc(C(F)(F)F)cc1)c1cc2nc[nH]c(=O)c2cc1-c1cccc(Cl)c1`: the IC50 in data set [3] was determined as 1340 nM. In data set [6], this molecule registered a half-life at 1.25 µM of 22.9 min. Besides, the inhibition in data set [5] (filed as antagonist) came to 64.4%.

In data set [6], `O=C(O)Cn1cnc2cc(C(=O)NCCCOc3ccc(C(F)(F)F)cc3)c(-c3cccc(Cl)c3)cc2c1=O` displayed a half-life at 1.25 µM of 22.9 min. For the same molecule, the inhibition in data set [5] worked out at 22%.

Consider `CN(C)c1cccc(Oc2cc3c(=O)[nH]cnc3cc2NC(=O)COCc2ccc(C#N)cc2)c1`, for which the IC50 in data set [3] was 9330 nM. For the same molecule, the inhibition came to 19.3% in data set [4] and 30.4% in data set [5].

In the case of `O=C(COCc1ccc(C(F)(F)F)cc1)Nc1cc2ncn(CC(=O)N3CCCC(F)(F)C3)c(=O)c2cc1Oc1cccc(N2CCOCC2)c1`, the IC50 in data set [2] is 500 nM; in data set [3], 540 nM. Moreover, the half-life at 1.25 µM in data set [6] amounted to 12.9 min. Also, the inhibition in data set [5] (filed as antagonist) was 88.2%.

In the case of `COC(=O)Cn1cnc2cc(NC(=O)CCCOc3ccc(C(F)(F)F)cc3)c(Oc3cccc(N4CCOCC4)c3)cc2c1=O`, the IC50 in data set [3] was found to be 1380 nM. In data set [6], this molecule displayed a half-life at 1.25 µM of 9.6 min. The inhibition in data set [5] (filed as antagonist) is 91.2%.

On to `CN(C)c1cccc(Oc2cc3c(=O)n(CC(=O)N4CCCC(F)(F)C4)cnc3cc2NC(=O)COCc2ccc(C(F)(F)F)cc2)c1`, for which the figures for the IC50 in data set [2] and in data set [3] were 660 nM and 140 nM, respectively. In addition, the inhibition turned out to be 94.2% in data set [4] (filed as antagonist) and 90.4% in data set [5] (filed as antagonist).

With `O=C(CCCOc1ccc(C(F)(F)F)cc1)Nc1cc2nc[nH]c(=O)c2cc1Oc1cccc(N2CCOCC2)c1`, the IC50 in data set [3] was 2480 nM. The same molecule had a half-life at 1.25 µM in data set [6] of 10.1 min. For the same molecule, the inhibition in data set [5] (filed as antagonist) turned out to be 65.4%.

Turning to `CN(C)c1cccc(Oc2cc3c(=O)[nH]cnc3cc2NC(=O)COCc2ccc(C(F)(F)F)cc2)c1`, the IC50 in data set [2] worked out at 800 nM. In addition, the inhibition came to 54% in data set [4] (filed as antagonist) and 50.4% in data set [5] (filed as antagonist).

Regarding `COC(=O)Cn1cnc2cc(NC(=O)COCc3ccc(C#N)cc3)c(Oc3cccc(N(C)C)c3)cc2c1=O`, the inhibition in data set [4] (filed as antagonist) worked out at 58.7%; in data set [5] (filed as antagonist) it was 55.7%.

With `COC(=O)Cn1cnc2cc(NC(=O)COCc3ccc(C(F)(F)F)cc3)c(Oc3cccc(N4CCOCC4)c3)cc2c1=O`, the IC50 in data set [2] is 550 nM; in data set [3] it was 650 nM. Also, the inhibition in data set [5] (filed as antagonist) was 88.9%.

In the case of `COC(=O)Cn1cnc2cc(NC(=O)COCc3ccc(F)cc3)c(Oc3cccc(N(C)C)c3)cc2c1=O`, the results for the inhibition in data set [4] (filed as antagonist) and in data set [5] were 42.5% and 33.4%, respectively.

`O=C(Cn1c(CCNC(=O)c2ccccc2)nc2ccccc21)Nc1ccc2c(c1)CCC2`: the IC50 in data set [7] is above 50000 nM; in data set [1] it was 3300 nM.

In the case of `CN(C)c1cccc(Oc2cc3c(=O)[nH]cnc3cc2NC(=O)CCCOc2ccc(C(F)(F)F)cc2)c1`, the IC50 in data set [2] amounted to 4770 nM; in data set [3], 5640 nM. Besides, the inhibition in data set [4] (filed as antagonist) came out at 58.5%; in data set [5] (filed as antagonist), 59.1%.

For the molecule `O=C(NCCCOc1ccc(C(F)(F)F)cc1)c1cc2ncn(CC(=O)N3CCCCC3)c(=O)c2cc1-c1cccc(Cl)c1`, the concentration for half-maximal inhibition (IC50) in data set [2] and in data set [3] was 800 nM throughout. The half-life at 1.25 µM in data set [6] turned out to be 15.6 min. For the same molecule, in data set [5] (filed as antagonist), the inhibition stood at 93.2%.

For `CN(C)c1cccc(Oc2cc3c(=O)n(CC(=O)N4CCC(F)(F)CC4)cnc3cc2NC(=O)COCc2ccc(C(F)(F)F)cc2)c1`, the IC50 in data set [2] is 1180 nM; in data set [3], 270 nM. The results for the inhibition in data set [4] (filed as antagonist) and in data set [5] (filed as antagonist) were 87% and 82%, respectively.

In the case of `COC(=O)Cn1cnc2cc(NC(=O)COCc3ccccc3)c(Oc3cccc(N(C)C)c3)cc2c1=O`, the inhibition came to 35% in data set [4] and 47.6% in data set [5] (filed as antagonist).

As for `CN(C)c1cccc(Oc2cc3c(=O)[nH]cnc3cc2NC(=O)c2ccc(C#N)cc2)c1`, the inhibition in data set [4] was determined as 13.1%; in data set [5], 19.4%.

As to `O=C(NCCCOc1ccc(C(F)(F)F)cc1)c1cc2nc[nH]c(=O)c2cc1-c1cccc(Cl)c1`, the IC50 in data set [2] and in data set [3] was 840 nM throughout. For the same molecule, the inhibition in data set [5] (filed as antagonist) is 90%.

With `COC(=O)Cn1cnc2cc(C(=O)NCCCOc3ccc(C(F)(F)F)cc3)c(-c3cccc(Cl)c3)cc2c1=O`, the IC50 turned out to be 1000 nM in data set [2] and 890 nM in data set [3]. In addition, the inhibition in data set [5] (filed as antagonist) is 89.6%.

Broadly, the IC50 is the point on the concentration scale where inhibition reaches its midpoint. A word on the inhibition: it is the percentage by which the read-out fell short of the control. What is called half-life is how long it takes for the measured level to halve. Lower therefore signals fast loss.

(Values after ChEMBL document CHEMBL4706575, “Nonpeptidic quinazolinone derivatives as dual nucleotide-binding oligomerization domain-like receptor 1/2 antagonists for adjuvant cancer chemotherapy” (Eur J Med Chem, 2020).)
